# The star is where a group is joined. Cbz = O=C(OCc1ccccc1)*; CH2F = FC*
# Tests used:
# PC‐3 cells [1] = assay: Cell growth; type: cell-based, human
# LNCaP cells [2] = assay: Cell growth; type: cell-based, human
# DU145 cells [3] = assay: Cell growth; type: cell-based, human
# caspase‐9 = assay: Fluorometric caspase‐9 activity in LNCaP lysates; type: cell-based, human; details: 10^−6 M
# Method in brief: (§1)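 Serum-free adapted LNCaP cells were treated with 10−6 M test compound, with pan-caspase inhibitor and etoposide arms as indicated. Lysate was mixed with an equal volume of 20 mM HEPES pH 7.5, 10% glycerol, 2 mM DTT containing 50 μM substrate: DEVD-AFC (caspase-3), IETD-AFC (caspase-8) or LEHD-AFC (caspase-9). Background wells lacked lysate. Fluorescence was read at 400 nm excitation/508 nm emission, expressed as fold over control.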
# PC‐3 cells [4] = assay: Colony forming efficiency, PC‐3; type: cell-based, human; details: PC‐3, Figure 4A
# Method in brief: (§2)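 Serum-free adapted cells were trypsinized (0.25% trypsin in PBS, 5 min, 37°C) into single-cell suspensions; suspensions under 90% trypan-blue-viable were discarded. 1000 cells per 65-mm dish were grown 21 days at 37°C, 5% CO2, in RPMI 1640 plus ITS+1 with test compound, refreshed every 5 days. Colonies were fixed in 1% formaldehyde and stained with methylene blue. CFE = colonies/cells inoculated × 100.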
# RWPE‐1 cells = assay: Metabolic activity; type: cell-based, human; details: non‐tumorigenic RWPE‐1 compared with PC cell lines
# Method in brief: (§3)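 Serum-free adapted LNCaP, PC-3, DU145 or RWPE-1 cells were seeded at 400 cells/well in RPMI-1640 plus ITS+1. Test compound was added at seeding and again at day 2 by medium change. Viability was read at day 5 as intracellular ATP by luminescence (ViaLight HS). Results are % viable cells relative to vehicle control; at least three experiments in triplicate, mean ± SD.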
# LNCaP cells [5] = assay: Metabolic activity; type: cell-based, human; details: concentrations of 10^−6 M and above
# Method in brief: as §3
# LNCaP cells [6] = assay: TUNEL assay of apoptosis; type: cell-based, human; details: for proportion of apoptotic cells (TUNEL): 10^−6 M, 60 hours post‐treatment
# Method in brief: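 Serum-free adapted LNCaP cells (5 × 10^5 per 75 cm2 flask) were treated with 10−6 M test compound or vehicle over a time course. Z-VAD-FMK (50 μM) was added 1 h before compound where indicated. Adherent plus floating cells were cytospun and stained by TdT fluorescein in situ labelling. Positive cells were counted per 500 cells in five fields, on three slides per sample; results are % apoptotic cells.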
# LNCaP cells [7] = assay: Agarose gel electrophoresis of DNA; type: cell-based, human; details: time course
# RARβ = molecular target: T1, RARβ (Homo sapiens, UniProt P10826); details: binding affinities of synthetic retinoids; cited from earlier work
# T1 sequence (P10826 183-417 limits assumed): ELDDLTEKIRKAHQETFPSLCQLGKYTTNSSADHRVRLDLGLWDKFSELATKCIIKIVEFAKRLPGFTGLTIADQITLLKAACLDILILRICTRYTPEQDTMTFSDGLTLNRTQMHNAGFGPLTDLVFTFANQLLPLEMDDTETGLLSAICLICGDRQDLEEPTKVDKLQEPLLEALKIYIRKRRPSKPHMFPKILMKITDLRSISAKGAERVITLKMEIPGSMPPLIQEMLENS
# RARγ = molecular target: T2, RARγ (Homo sapiens, UniProt P13631); details: binding affinities of synthetic retinoids; cited from earlier work
# T2 sequence (P13631 185-419 limits assumed): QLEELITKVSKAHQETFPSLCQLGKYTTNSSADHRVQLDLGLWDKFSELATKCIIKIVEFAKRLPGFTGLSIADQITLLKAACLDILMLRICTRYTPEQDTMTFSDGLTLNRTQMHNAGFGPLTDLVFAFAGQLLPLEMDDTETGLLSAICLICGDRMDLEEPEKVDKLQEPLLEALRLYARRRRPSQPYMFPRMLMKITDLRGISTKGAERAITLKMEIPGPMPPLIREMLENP
# DU145 cells [8] = assay: Colony forming efficiency, DU145; type: cell-based, human; details: DU145, Figure 4A
# Method in brief: as §2
# caspase‐8 = assay: Fluorometric caspase‐8 activity in LNCaP lysates; type: cell-based, human; details: 10^−6 M
# Method in brief: as §1
# caspase‐3 = assay: Fluorometric caspase‐3 activity in LNCaP lysates; type: cell-based, human; details: 10^−6 M
# Method in brief: as §1
# DU145 cells [9] = assay: Metabolic activity; type: cell-based, human; details: DU145, concentrations of 10^−6 M and above
# Method in brief: as §3
# LNCaP cells [10] = assay: Cell cycle analysis; type: cell-based, human; details: 10^−6 M; for proportion of cells sub‐G0/G1: 48‐hour timepoint
# Method in brief: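 Serum-free adapted LNCaP cells treated with test compound over a time course to 48 h. Harvested cells stained with propidium iodide and analysed by flow cytometry. Phases were assigned by DNA content: 2n is G1, 4n is G2/M, and between 2n and 4n is S. Cells below 2n (sub-G1) were scored as apoptotic. Results are percentages of cells per phase.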
# LNCaP cells [11] = assay: Colony forming efficiency, LNCaP; type: cell-based, human; details: Figure 4A
# Method in brief: as §2
# PC‐3 cells [12] = assay: Metabolic activity; type: cell-based, human; details: PC‐3, concentrations of 10^−6 M and above
# Method in brief: as §3
# RARα = molecular target: T3, RARα (Homo sapiens, UniProt P10276); details: binding affinities of synthetic retinoids; cited from earlier work
# T3 sequence (P10276 183-417 limits assumed): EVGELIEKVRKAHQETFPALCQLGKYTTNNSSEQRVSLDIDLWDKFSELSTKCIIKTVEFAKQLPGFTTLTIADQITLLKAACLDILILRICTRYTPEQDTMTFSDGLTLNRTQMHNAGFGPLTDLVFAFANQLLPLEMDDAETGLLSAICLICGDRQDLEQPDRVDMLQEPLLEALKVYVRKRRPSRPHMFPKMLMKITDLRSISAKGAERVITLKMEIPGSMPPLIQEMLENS
# LNCaP cells [13] = assay: Adipogenic differentiation; type: cell-based, human
# LNCaP cells [14] = details: previous data; cited from earlier work
Compound,"colony forming efficiency (CFE), antagonists (PC‐3 cells [4])",proportion of apoptotic cells (TUNEL) (LNCaP cells [6]),ED50 RARβ (RARβ) [nM],ED50 RARγ (RARγ),"colony forming efficiency (CFE), antagonists (DU145 cells [8])","colony forming efficiency (CFE), antagonists (LNCaP cells [11])",ED50 RARα (RARα) [nM],also measured
"CC1=C(/C=C/C(C)=C/C=C/C(C)=C/C(=O)O)C(C)(C)CCC1 [ATRA, All‐trans‐retinoic acid]",–,–,–,–,–,–,–,"effect on cell growth (PC‐3 cells [1]; PC‐3, 10^−8 M and above): progressively diminished cell growth; increase in cell numbers (PC‐3 cells [1]; PC‐3, 5 days, 10^−11‐10^−9 M): up to 1.5 fold; effect on cell growth (LNCaP cells [2]; 10^−8 M and above): progressively diminished cell growth; increase in cell numbers (LNCaP cells [2]; 5 days, 10^−11‐10^−9 M): up to 1.5 fold; effect on cell growth (DU145 cells [3]; DU145, 10^−8 M and above): progressively diminished cell growth; increase in cell numbers (DU145 cells [3]; DU145, 5 days, 10^−11‐10^−9 M): up to 1.5 fold"
"Cc1ccc(C2=CCC(C)(C)c3cc(C(/C=C/c4ccc(C(=O)O)cc4)=N/O)ccc32)cc1 [AGN205728, 4‐[(E,3E)‐3‐[8,8‐Dimethyl‐5‐(4‐methylphenyl)‐7H‐naphthalen‐2‐yl]‐3‐hydroxyiminoprop‐1‐enyl]benzoic acid]",diminished the CFE,40%,4248,3 nM,diminished the CFE,diminished the CFE,2400.0,activation of caspase‐9 (caspase‐9): failed to activate; response of metabolic activity (RWPE‐1 cells): significantly diminished response; metabolic activity (LNCaP cells [5]): abolishing metabolic activity; DNA fragmentation pattern (LNCaP cells [7]): discrete laddering pattern that is typical of cells undergoing apoptosis; activation of caspase‐8 (caspase‐8): failed to activate; activation of caspase‐3 (caspase‐3): failed to activate; metabolic activity (DU145 cells [9]): abolishing metabolic activity; proportion of cells in G1 phase (LNCaP cells [10]): gradually increased; proportion of cells in S‐phase (LNCaP cells [10]): fall; proportion of cells sub‐G0/G1 (LNCaP cells [10]): ~40%; metabolic activity (PC‐3 cells [12]): abolishing metabolic activity
"CC1(C)CCC(C)(C)c2c1cc(C(=O)Nc1cc(F)c(C(=O)O)c(F)c1)c(O)c2Cl [AGN195183, 4‐(4‐Chloro‐3‐hydroxy‐5,5,8,8‐tetramethyl‐5,6,7,8‐tetrahydronaphthalene‐2‐carboxamido)‐2,6‐difluorobenzoic acid]",–,–,>5000,>5000 nM,–,–,20.1,–
"CC1(C)CCC(C)(C)c2cc(/C(=N\O)c3cc4cc(C(=O)O)ccc4[nH]3)ccc21 [AGN205327, 2‐[(E)‐N‐Hydroxy‐C‐(5,5,8,8‐tetramethyl‐6,7‐dihydronaphthalen‐2‐yl)carbonimidoyl]‐1H‐indole‐5‐carboxylic acid]",–,–,734,32 nM,–,–,3766.0,"effect on ciglitazone‐induced adipogenesis (LNCaP cells [13]; AGN205327 added later than 48 hours post‐induction): failed to have any effect; inhibition of ciglitazone‐induced adipogenic differentiation (LNCaP cells [13]; ciglitazone (10^−7 M), AGN205327 10^−7 M given between 48 hours pre‐ and post‐addition of ciglitazone): ≤ 70%"
"CCc1ccc(C2=CC(C)(C)Sc3ccc(C#Cc4ccc(C(=O)O)cc4)cc32)cc1 [AGN194310, 4‐[[4‐(4‐Ethylphenyl)‐2,2‐dimethyl‐(2H)‐thiochromen‐6‐yl]‐ethynyl]‐benzoic acid]",diminished the CFE,35%,5,2 nM,diminished the CFE,diminished the CFE,4.3,colony formation (LNCaP cells [14]): inhibited colony formation; proportion of cells in G1 phase (LNCaP cells [10]): gradually increased; proportion of cells in S‐phase (LNCaP cells [10]): fall; proportion of cells sub‐G0/G1 (LNCaP cells [10]): ~60%
Cbz-Val-Ala-Asp-CH2F [reference compound],–,–,–,–,–,–,–,"effect of pre‐treatment on AGN205728‐induced apoptosis (TUNEL) (LNCaP cells [6]; Z‐VAD‐FMK 5 × 10^−5 M, AGN205728 10^−6 M): failed to diminish induction of apoptosis by AGN205728"
O=C(Nc1ccccc1)c1cc([N+](=O)[O-])ccc1Cl [GW9662],–,–,–,–,–,–,–,"inhibition of accumulation of lipid droplets (LNCaP cells [13]; differentiation medium, day 14, AGN205327 10^−7 M, GW9662 10^−5 M): of a similar order"
"CCOc1c(Br)cc(C(=O)Nc2ccc(C(=O)O)cc2)cc1C(=O)c1ccc(C)cc1 [AGN196996, 4‐(3‐Bromo‐4‐ethoxy‐5‐(4‐methylbenzoyl)benzamido)benzoic acid]","neither ATRA, nor the RARα‐selective antagonist AGN196996 (Figure 1, S1C, S1F and Table 1) proved as effective AGN205728 or AGN194310",little evidence of induction of apoptosis,4036,>10 000 nM,"neither ATRA, nor the RARα‐selective antagonist AGN196996 (Figure 1, S1C, S1F and Table 1) proved as effective AGN205728 or AGN194310","neither ATRA, nor the RARα‐selective antagonist AGN196996 (Figure 1, S1C, S1F and Table 1) proved as effective AGN205728 or AGN194310",3.9,"effect of co‐treatment on AGN195183‐mediated growth inhibition (LNCaP cells [2]; 4 days, AGN196996 10^−8 M with AGN195183 10^−8 M): abolished AGN195183‐mediated growth inhibition; effect of co‐treatment with ATRA on proliferation (LNCaP cells [2]; 4 days, AGN196996 10^−8 M with ATRA 10^−8 M): promoted proliferation of LNCaP cells"
